Screening data from PubChem.
The list is not random: actives were taken first. Their share in the collection is about 3.1%.
HIV Env fusion: inhibitors of HIV-1 Env-driven cell-cell fusion, primary screen, HeLa-JRFL effector, CEM21 target cells, luciferase; inhibition, % at 12.3 µM; hit rate 1.1% among 360,000;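 active means mean replicate inhibition score of at least 50 and every replicate individually at or above 50; inconclusive means only one of the two criteria met; inactive means mean below 50 and not all replicates reaching 50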;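 further: 0% = plate neutral controls and 100% = maraviroc near 300 nM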
miR122 inh: miR-122 Renilla sensor signal increase in Huh7, primary screen, miR-122 inhibitor project, cell-based, single point, plate reader. Huh7 miR-122 Renilla luciferase sensor, 48 h; neutral wells = 0, positive control = 100. activation (reporter increase), % at 12.5 µM. hit rate 0.3% among 340,000. AID 602342, 2012;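 active means mean replicate activation score at least 90 and every replicate individually at or above 90; inconclusive means only one of the two criteria met; inactive means neither criterion met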;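 further: higher luciferase means less miR-122 activity so hits act as miR-122 inhibitors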
INS-1E GSIS act: GLuc luminescence reporter in INS-1E cells, primary screen for activators of glucose-dependent secretion of insulin. hit rate 0.61% among 370,000. activation, % at 16.6 µM. INS-1E GLuc reporter insulin secretion, 2-3 h. AID 743287, 2014;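 active means lowest replicate activation of at least 40%, so every replicate reaches that level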;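 further: 0% = median of neutral control wells and 100% = median of IBMX positive control wells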
Cneo AK release: Cryptococcus neoformans cell lysis inducers, primary screen, AK release luminescence, single concentration. AID 651654, 2012. C. neoformans lysis, adenylate kinase release luminescence, 4 h; normalised: neutral wells 0, clomiphene wells 100. lysis activity, % at 15 µM. hit rate 0.2% among 360,000;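 active means mean lysis activity across replicates of at least 80%, whatever share of replicates individually reach that level; inactive means mean lysis activity below 80%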
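Test system: log-phase Cryptococcus neoformans yeast cells. Input: 5 × 10^6 yeast cells/mL. Medium: fresh YPD growth medium. Doses: single dose. Incubation: static 4 h at 37 °C with compound, 1 h detection. Measured by: luminescent adenylate kinase detection reagent. Read-out: signal increase indicating cell lysis. Benchmarks: Clomiphene.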
F508del corr: F508del CFTR correction, initial screen, CFBE line, single point; CFBE cells, YFP halide quenching; stimulated with forskolin plus potentiator P3; % fluorescence drop versus neutral controls; activity (quench increase), % at 7.58 µM; hit rate 0.36% among 350,000;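 active means mean added fluorescence quench of at least 8% versus neutral control, with both replicates also reaching 8%; inconclusive means only one of the mean or replicate conditions met; inactive means mean below 8% and not both replicates reaching 8%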;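 further: cells transiently co-express mutant CFTR-F508del with the halide-sensitive YFP; corrector assay measuring rescue of mutant channel to the surface after 24 h compound exposure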
rRNA inh HTS: reduced GFP signal of wild-type E. coli, primary screen, bacterial rRNA inhibitor project, GFP/RFP fluorescence, OD600, single point. E. coli WT GFP vs humanized-ribosome RFP mutants, 24 h; stronger effect = lower value; DMSO median 0, no signal -100. GFP signal change (wild-type ribosome), % (test concentration not listed). hit rate 1.6% among 350,000;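 active means significant combined selectivity score with lowered wild-type GFP, culture density cut under 30%, mutant RFP and density less affected; inactive means any of these conditions unmet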
* hit, by the source's call; ? = inconclusive; / = not tested or not shown; ! = not confirmed by another sample; [ ] = remark or other dose.

SMILES | HIV Env fusion | miR122 inh | INS-1E GSIS act | Cneo AK release | F508del corr | rRNA inh HTS
CCOC(=O)c1c(NC(=O)CN(CC)CC)sc2c1CCC2 | 9 | 7 | -23 | -4 | / | -18
O=C(C[C@H]1CC[C@H](NC(=O)c2ccncc2)[C@@H](CO)O1)NCc1ccncn1 | / | / | 22 | / | 0 | 2
C[C@H](CO)N1C[C@H](C)[C@@H](CN(C)Cc2ccc(C(=O)Nc3ccccc3N)cc2)Oc2ccc(NC(=O)CCC(F)(F)F)cc2CC1=O | / | / | 17 | / | -1 | 4
CO[C@@H]1CC[C@@H]2CCOc3ccc(C#N)cc3C(=O)N(C)C[C@@H](C)C(=O)N(C)C[C@H]1O2 | 19[16.7 µM] | / | -3 | 3 | / | 2
CN(c1ccccc1)S(=O)(=O)c1ccc(NC(=O)c2ccc(F)cc2)cc1 | 4 | / | / | / | -1 | -28*
CCOC(=O)Cn1nnnc1CN(Cc1cccs1)Cc1cc2cc(C)ccc2[nH]c1=O | 31 | / | -10 | / | / | /
COc1cccc(NC(=O)c2ccc(CN3CCN(c4ccccc4)CC3)cc2)c1 | 62* | 0 | -29 | 3 | / | -1
COc1ccc(OCC(=O)Nc2cc(-c3nn(C)c(=O)c4ccccc34)ccc2OC)cc1 | 86* | -3 | / | -1 | / | /
O=C(O)/C(=C\c1ccc2ccccc2c1)c1cccc2ccccc12 | -61 | / | / | / | 4 | -47*
O=C(C[C@H]1C=C[C@H](NC(=O)CN2CCOCC2)[C@H](CO)O1)NCCc1ccncc1 | / | / | -15 | / | 3 | 0
COc1ccc(-c2cc3cc(C(=O)O)ccn3c2C(=O)c2ccccc2)cc1 | 13 | -3 | 1 | 4 | 1 | -44
C[C@H]1CN([C@@H](C)CO)S(=O)(=O)c2ccc(Br)cc2O[C@H]1CN(C)Cc1ccccc1 | 61*![16.7 µM] | -7 | -7 | 0 | -2 | -10
CC(=O)Nc1ccc(NC(=O)COc2ccc(Br)cc2C)cc1 | / | -6 | -5 | -2 | 2 | 6
CSc1nsc(SCC(=O)Nc2ccc(Cl)c(C(=O)O)c2)n1 | 0 | -3 | 9 | 4 | 0 | 2
COCCn1c(-c2ccc(SC)cc2)nc2c1c(=O)[nH]c(=O)n2CC(C)C | -5 | / | 4 | 2 | 1 | 7
Cc1ccc(-c2ccc3c(c2)O[C@H](CN(C)Cc2cccnc2)[C@@H](C)CN([C@H](C)CO)S3(=O)=O)cc1 | 79*[16.7 µM] | 5[16.7 µM] | -13 | 60 | 1 | -7
COc1cc(OC)cc(C(=O)N2CC(=O)Nc3ccccc32)c1 | -40 | 16 | -12 | 0 | 8.7* | -2
CCC1=C(CC2NCCc3ccccc32)CC2c3cc(OC)c(OC)cc3CCN2C1 (stereo not given) | -410 | -12 | / | / | 10* | 16
Cc1cc(N(C)C)ccc1N=Nc1ccc(N)cc1 | -246 | -13 | -4 | 0 | 0 | -51*
Cc1cc(=O)oc2cc(NS(=O)(=O)c3ccc(F)cc3)ccc12 | -38 | -5 | -13 | -5 | 1 | -22*
CCCNC(=O)c1cc(C2CCCN(S(=O)(=O)c3cccc4cccnc34)C2)on1 (stereo not given) | 11 | 24 | -4 | -1 | -4 | -15*
CS(=O)(=O)c1cccc(C(=O)Nc2cccc(-c3nc4ccccc4[nH]3)c2)c1 | -15 | 6 | 29 | -4 | -3 | -19*
Cc1cccc(N/C=C(\[N+](=O)[O-])S(=O)(=O)c2ccccc2)c1 | -5 | / | 8 | / | 2 | -5
N#C/C(=C\Nc1ccc(Cl)cn1)S(=O)(=O)c1ccccc1 | -10 | / | -7 | / | 2 | -35*
C[C@@H]1CCCCO[C@@H](CN(C)Cc2ccncc2)[C@@H](C)CN([C@@H](C)CO)C(=O)c2cc(NS(C)(=O)=O)ccc2O1 | 10[16.7 µM] | -5[16.7 µM] | 3 | / | -1 | 3
SMILES | HIV Env fusion | miR122 inh | INS-1E GSIS act | Cneo AK release | F508del corr | rRNA inh HTS
COc1ccc(CCNC(=O)c2ccccc2C(=O)NCCc2ccc(OC)c(OC)c2)cc1OC | -3 | -9 | 10 | 2 | 1 | -3
COc1ccccc1S(=O)(=O)N1CC[C@@H]2[C@@H](CO)N(C)c3ccc(-c4ccc(F)cc4)cc3[C@@H]21 | / | 31[16.7 µM] | -7 | 0 | 12* | 3
CCc1ccc(C(=O)COC(=O)C(Cc2ccccc2)NC(=O)c2ccc(Cl)cc2)cc1 (stereo not given) | -52 | 7 | / | 7 | / | /
COc1cc(C(=O)NNC(=O)/C=C/c2ccccc2)cc(OC)c1OC | -17 | -1 | 11 | / | -1 | -6
NS(=O)(=O)c1ccc(S(=O)(=O)N(CCc2ccccc2)Cc2ccccn2)cc1 | 14 | 3 | -16 | -1 | 8.4* | 2
Cc1ccc(C)c(C(=O)COC(=O)C(C)N2C(=O)C3C4CCC(C4)C3C2=O)c1 (stereo not given) | -45 | 8 | -9 | 0 | -5 | -29*
CCS(=O)(=O)CCSc1nc2ccccc2o1 | -9 | / | 32 | 0 | / | 5
COc1cccc(Nc2nc(C(N)CCc3ccccc3)cs2)n1 (stereo not given) | 70* | 3 | -5 | -16 | 0 | -53
CC(=O)Oc1cc(C)cc2oc(=O)cc(-c3ccccc3)c12 | -14 | / | / | 1 | 6 | -30
Cc1c(NC(=O)c2cc3c(s2)-c2ccccc2OC3)cccc1[N+](=O)[O-] | 87* | 11 | -38 | 1 | / | /
Cc1noc(C)c1S(=O)(=O)Nc1ccc2c(c1)C(=O)N([C@H](C)CO)C[C@@H](C)[C@@H](CN(C)S(=O)(=O)c1cccs1)O2 | -56[16.7 µM] | 15[16.7 µM] | -4 | -1 | -2 | -3
CON(C)c1nc(OCCNC(=O)OCc2ccc(Cl)cc2Cl)nc(N(C)C)n1 | 139* | 2 | / | -1 | / | /
N#CC(C(=O)c1ccco1)c1ccccn1 (stereo not given) | -41 | 0 | 43* | -1 | / | /
Nc1nn2cc(-c3ccccc3)nc2c2ccccc12 | -277 | / | 13 | / | -1 | -41*
CCOc1ncccc1C(=O)OCC(=O)NCCc1ccccc1 | / | -4 | 1 | -24 | / | /
O=C(C[C@@H]1CC[C@H]2[C@@H](COC[C@H](O)CN2Cc2ccc3c(c2)OCO3)O1)Nc1ccc(-c2ccccc2)cc1 | 15[16.7 µM] | -4[16.7 µM] | -16 | 1 | 9.6* | 3
COc1ccc(S(=O)(=O)N2CCCCC2)cc1NC(=O)CCCOc1ccc(C)cc1 | 71* | -2 | -2 | 1 | 1 | 8
C[C@@H]1CN([C@@H](C)CO)C(=O)c2cccc(NC(=O)c3ccncc3)c2O[C@H]1CN(C)C(=O)Nc1ccccc1 | / | 0[16.7 µM] | 14 | 109* | 4 | 5
Cc1cccc(C)c1NC(=O)c1csc([C@@H]2O[C@H](CO)[C@H](O)[C@H](O)[C@H]2O)n1 | 5 | -2 | 53* | 1 | -2 | 19
O=C(N=Nc1c(O)[nH]c2ccc(Br)cc12)c1ccccc1-n1cccc1 | / | 58 | 5 | -2 | 13* | -29*
